For series [1], the system named is MDA-MB-231. The series is described as follows: Anticancer activity against human MDA-MB-231 cells assessed as inhibition of cell proliferation. The format is functional, cell-based.
The test system of series [2] is HeLa. The series is described as follows: Anticancer activity against human HeLa cells assessed as inhibition of cell proliferation. The class given is functional, cell-based.
In series [3] the test system is A549. Description: Anticancer activity against human A549 cells assessed as inhibition of cell proliferation. The class given is functional, cell-based.
Series [4] relates to MDA-MB-231. Description: Induction of apoptosis in human MDA-MB-231 cells assessed as dead cells at 10 uM by Annexin V-FITC/propidium iodide staining based flow cytometric analysis (reference value: 0.68 %). The class given is functional. In a few lines: (§1)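 MDA-MB-231 cells were cultured with compound at 10 μM. DMSO-treated cells served as the vehicle control and combretastatin A4 (10 μM) as the positive control. Cells were double-labelled with Annexin V-FITC and propidium iodide and analysed by flow cytometry. Population percentages were read from the quadrants: early-apoptotic, late-apoptotic and dead cells. Incubation time was not given.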
In general terms: Flow cytometry measures light scatter and fluorescence of single cells or particles in a stream.

The test system of series [5] is MDA-MB-231. Description: Induction of apoptosis in human MDA-MB-231 cells assessed as early apoptotic cells at 10 uM by Annexin V-FITC/propidium iodide staining based flow cytometric analysis (reference value: 4.66 %). The format is functional. In a few lines: as §1
Series [6] concerns MDA-MB-231. Description: Induction of apoptosis in human MDA-MB-231 cells assessed as viable cells at 10 uM by Annexin V-FITC/propidium iodide staining based flow cytometric analysis (reference value: 93.6 %). The class given is functional. Conditions: read-out: Activity.
For series [7], the system named is MDA-MB-231. Description: Induction of apoptosis in human MDA-MB-231 cells assessed as late apoptotic cells at 10 uM by Annexin V-FITC/propidium iodide staining based flow cytometric analysis (reference value: 1.02 %). The class given is functional. In a few lines: as §1
Series [8] relates to MDA-MB-231. Description: Induction of cell cycle arrest in human MDA-MB-231 cells assessed as accumulation of cells at G2 phase at 10 uM (reference value: 16.5 %). The format is functional.
For series [9], the system named is MDA-MB-231. The series is described as follows: Induction of cell cycle arrest in human MDA-MB-231 cells assessed as accumulation of cells at G1 phase at 10 uM (reference value: 61.33 %). The class given is functional.
Series [10] has as its system MDA-MB-231. The series is described as follows: Induction of cell cycle arrest in human MDA-MB-231 cells assessed as accumulation of cells at S phase at 10 uM (reference value: 21.17 %). The class given is functional.
Series [11] in a line: Cytotoxicity against HUVEC cells assessed as inhibition of cell growth. Conditions: human.

In the case of `O=C1C=CC2(C=C1)OCC(=O)N2Cc1c(Cl)cccc1Cl`, the figures for the IC50 in [1], in [2] and in series [3] were 120 nM, 290 nM and 4950 nM, respectively.
Consider `O=C1C=CC2(C=C1)OCC(=O)N2Cc1ccc([N+](=O)[O-])cc1`, for which the figures for the half-maximal inhibitory concentration (IC50) in [1], in series [2] and in series [3] were 210 nM, 270 nM and 810 nM, respectively.
`COc1ccc(/C=C\c2cc(OC)c(OC)c(OC)c2)cc1O` [COMBRETASTATIN A4]: the Activity worked out at 0.35% in series [4]; 17.2% in series [5]; 4.81% in series [7]; 57.38% in series [8]; 10.16% in [9]; 32.46% in series [10]. Besides, the viability at 10 µM in series [6] stood at 77.7%.
Regarding `COC(=O)C(C(=O)OC)C1CC(=O)C=CC12OCC(=O)N2Cc1cccc(Cl)c1` (configuration not stated), the IC50 in [1] worked out at 250 nM; in [2], 340 nM; in series [3] it was 260 nM.
On to `O=C1C=CC2(C=C1)OCC(=O)N2Cc1cccc(Cl)c1`, for which the IC50 is 110 nM in series [1], 370 nM in series [2] and 3010 nM in series [3].
In the case of `O=C1C=CC2(C=C1)OCC(=O)N2Cc1ccccc1Cl`, the IC50 turned out to be 70 nM in series [1], 360 nM in series [2] and 1050 nM in series [3].
The corresponding values for `Cc1ccc(CN2C(=O)COC23C=CC(=O)C=C3)cc1` are 100 nM, 200 nM and 260 nM.
On to `COC(=O)C(C(=O)OC)C1CC(=O)C=CC12OCC(=O)N2Cc1ccc(Br)cc1` (configuration not stated), for which the IC50 amounted to 1230 nM in [1], 1060 nM in series [2] and 2550 nM in [3].
On the same counts, the results for `CCSC1CC(=O)CC(SCC)C12OCC(=O)N2Cc1ccc(C)cc1` (configuration not stated) are 1360 nM, 2410 nM and 2300 nM.
Turning to `O=C1C=CC2(OCC(=O)N2Cc2ccccc2Cl)C2CC12` (configuration not stated), the IC50 in series [1] is 420 nM; in series [2] it was above 10000 nM; in [3] it was 660 nM.
Take `CCSC1=CC(=O)CC(SCC)C12OCC(=O)N2Cc1c(Cl)cccc1Cl` (configuration not stated): the IC50 in series [1] was found to be 120 nM; in [2], 210 nM; in series [3] it was 9270 nM.
For `O=C1C=CC2(OCC(=O)N2Cc2c(Cl)cccc2Cl)C2CC12` (configuration not stated), the IC50 is 5520 nM in [1], 1760 nM in [2] and 8830 nM in series [3].
Turning to `O=C1C=CC2(OCC(=O)N2Cc2cccc(Cl)c2)C2CC12` (configuration not stated), the values for the half-maximal inhibitory concentration (IC50) in [1], in [2] and in series [3] were 460 nM, 1730 nM and above 10000 nM, respectively.
As to `O=C1C=CC2(OCC(=O)N2Cc2ccc([N+](=O)[O-])cc2)C2CC12` (configuration not stated), the IC50 in [1] is 1200 nM; in series [2] it was 3860 nM; in series [3], above 10000 nM.
On to `COC(=O)C(C(=O)OC)C1CC(=O)C=CC12OCC(=O)N2Cc1ccc(C)cc1` (configuration not stated), for which the half-inhibitory concentration (IC50) turned out to be 340 nM in [1], 410 nM in [2] and 9250 nM in series [3].
On to `O=C1C=CC2(OCC(=O)N2Cc2ccc(Br)cc2)C2CC12` (configuration not stated), for which the IC50 was 1120 nM in series [1], above 10000 nM in series [2] and 6090 nM in [3].
With `CCSC1CC(=O)CC(SCC)C12OCC(=O)N2Cc1ccc(Cl)cc1` (configuration not stated), the IC50 in series [1] is 260 nM; in series [2], 3920 nM; in series [3] it was above 10000 nM.
`O=C1C=CC2(C=C1)OCC(=O)N2Cc1ccc(Cl)cc1`: the IC50 in series [1] is 110 nM; in series [2] it was 410 nM; in series [3], 1290 nM; in [11], 44600 nM.
On to `O=C1C=CC2(OCC(=O)N2Cc2ccc(Cl)cc2)C2CC12` (configuration not stated), for which the IC50 in series [1] was 100 nM; in series [2], above 10000 nM; in series [3], 6060 nM; in series [11], 83600 nM. For the same molecule, the Activity is 0.72% in series [4]; 10.9% in series [5]; 3% in [7]; 27.16% in series [8]; 53.57% in series [9]; 19.28% in series [10]. For the same molecule, the viability at 10 µM in series [6] was 85.4%.
On to `COC(=O)C(C(=O)OC)C1CC(=O)C=CC12OCC(=O)N2Cc1ccc(Cl)cc1` (configuration not stated), for which the IC50 in series [1] was determined as 380 nM; in series [2], 180 nM; in [3], 9980 nM.
As for `O=C1C=CC2(C=C1)OCC(=O)N2Cc1ccc(Br)cc1`, the IC50 in series [1] stood at 80 nM; in series [2], 150 nM; in [3], 190 nM.
As to `Cn1c(CCCC(=O)O)nc2cc(N(CCCl)CCCl)ccc21` [BENDAMUSTINE], in series [2], the IC50 was above 20000 nM.

A word on the IC50: it is the concentration that inhibits the measured activity by half.

These data come from ChEMBL document CHEMBL5104168, “Design, synthesis, and antitumor study of a series of novel 1-Oxa-4-azaspironenone derivatives” (Bioorg Med Chem Lett, 2022).
